Measured values from different studies.
Lines come from different studies, so protocols differ.
Effect on: cell growth or viability

O=C(NO)Nc1nc2ccc(Br)cc2c(=O)n1-c1ccccc1  IC50 (SW480; MTT; 48 h): > 200 µM
COc1cccc2c1C(=O)c1c(O)c3c(c(O)c1C2=O)C[C@@](O)(C(=O)CO)C[C@@H]3O[C@H]1C[C@H](N)[C@H](O)[C@H](C)O1  IC50 (SW480; MTT; 48 h): 0.09 µM
Cc1ccc(NNc2nc3ccc(Br)cc3c(=O)n2-c2ccccc2)cc1  IC50 (SW480; MTT; 48 h): 85.4 µM
CC(C)C[C@H](NC(=O)[C@@H]1Cc2c(F)c(F)c(c(F)c2F)Sc2ccc(cc2)CC(=O)N[C@@H](C(C)C)C(=O)N1)C(=O)[C@@]1(C)CO1  IC50 (D283 Med): 0.091 µM
Cc1cc(Nc2ncnc3ccc(NC4=NC(C)(C)CO4)cc23)ccc1Oc1ccn2ncnc2c1  IC50 (NCI-N87; ATP luminescence): 0.0898 µM
O=C(NO)c1ccc(Cn2cnc3c(Nc4cccc([N+](=O)[O-])c4)ncnc32)cc1  IC50 (MM1.S; MTT; 72 h): 1.56 µM
CN(C)C(=O)Nc1nc2ccc(Br)cc2c(=O)n1-c1ccccc1  IC50 (SW480; MTT; 48 h): > 200 µM
CC1(P2(=O)CCCCC2)C=CCC=C1  IC50 (SW480; MTT; 72 h): > 100 µM
Nc1ccccc1NC(=O)c1ccc(Cn2cnc3c(Nc4ccc(Cl)cc4)ncnc32)cc1  IC50 (MM1.S; MTT; 72 h): 1.13 µM
O=P1(c2ccccc2)CCCCC1  IC50 (SW480; MTT; 72 h): > 100 µM
O=C(NO)c1ccc(Cn2cnc3c(Nc4ccc(Br)cc4F)ncnc32)cc1  IC50 (MM1.S; MTT; 72 h): 1.87 µM
NNc1nc2ccc(Br)cc2c(=O)n1-c1ccc(Cl)cc1  IC50 (SW480; MTT; 48 h): 10.9 µM
CN1CCC(NC2CCc3[nH]c4c(C(N)=O)ccc(-c5ccccc5Cl)c4c3C2)CC1 (stereo not shown)  IC50 (HGC-27; 96 h): 0.00961 µM
NNc1nc2c(Cl)cc(Cl)cc2c(=O)n1-c1ccc(Cl)cc1  IC50 (SW480; MTT; 48 h): > 200 µM
CCCN1CC(Oc2ccc([C@@H]3c4[nH]c5ccccc5c4C[C@@H](C)N3CC(C)(C)F)cc2)C1  IC50 (CAMA-1): 0.126 µM
NNc1nc2c(Cl)cc(Cl)cc2c(=O)n1-c1ccccc1  IC50 (SW480; MTT; 48 h): > 200 µM
C=C1CC[C@@H]2[C@](C)(CO)[C@H](O)CC[C@@]2(C)[C@@H]1C/C=C1/C(=O)OC[C@H]1O  IC50 (SW480; MTT; 48 h): 4.48 µM
Cc1cc2c(C(=O)O)cccc2n1-c1nc2c(c(NCc3ccccc3)n1)CCCN2  IC50 (MM1.S; 72 h): 0.9 µM
CCOc1cc2ncc(C#N)c(Nc3ccc(OCc4ccccn4)c(Cl)c3)c2cc1NC(=O)/C=C/CN(C)C  IC50 (NCI-N87; ATP luminescence): 0.0185 µM
CC(=O)Nc1ccc(O)cc1  IC50 (THLE-2; MTT): 28.6 µM
O=C(NO)c1ccc(Cn2cnc3c(Nc4ccc(F)c(Cl)c4)ncnc32)cc1  IC50 (MM1.S; MTT; 72 h): 2.69 µM
NNc1nc2ccc(Br)cc2c(=O)n1-c1ccccc1  IC50 (SW480; MTT; 48 h): 136 µM
